Reference: BindingDB's records for doi:10.1016/j.bmc.2011.09.065 (2011)

target: Amyloid-beta precursor protein (Homo sapiens, UniProt P05067); test: Binding affinity to human amyloid beta (1 to 42) fibril by fluorescence intensity assay
Summary of the method: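 Fibrils grown from human insulin (3 mg/mL, Tris-HCl 50 mM pH 3), E. coli-expressed human α-syn (3 mg/mL, pH 7.4) or Aβ(1–42) (0.5 mg/ml, 1% NH4OH). Fibril level taken as supernatant protein depletion. Plate-reader intensity read at each ligand's maximal excitation/emission wavelengths, dye blanks subtracted. Kd from single-site saturation fit.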

Chain of Amyloid-beta precursor protein (P05067 whole entry): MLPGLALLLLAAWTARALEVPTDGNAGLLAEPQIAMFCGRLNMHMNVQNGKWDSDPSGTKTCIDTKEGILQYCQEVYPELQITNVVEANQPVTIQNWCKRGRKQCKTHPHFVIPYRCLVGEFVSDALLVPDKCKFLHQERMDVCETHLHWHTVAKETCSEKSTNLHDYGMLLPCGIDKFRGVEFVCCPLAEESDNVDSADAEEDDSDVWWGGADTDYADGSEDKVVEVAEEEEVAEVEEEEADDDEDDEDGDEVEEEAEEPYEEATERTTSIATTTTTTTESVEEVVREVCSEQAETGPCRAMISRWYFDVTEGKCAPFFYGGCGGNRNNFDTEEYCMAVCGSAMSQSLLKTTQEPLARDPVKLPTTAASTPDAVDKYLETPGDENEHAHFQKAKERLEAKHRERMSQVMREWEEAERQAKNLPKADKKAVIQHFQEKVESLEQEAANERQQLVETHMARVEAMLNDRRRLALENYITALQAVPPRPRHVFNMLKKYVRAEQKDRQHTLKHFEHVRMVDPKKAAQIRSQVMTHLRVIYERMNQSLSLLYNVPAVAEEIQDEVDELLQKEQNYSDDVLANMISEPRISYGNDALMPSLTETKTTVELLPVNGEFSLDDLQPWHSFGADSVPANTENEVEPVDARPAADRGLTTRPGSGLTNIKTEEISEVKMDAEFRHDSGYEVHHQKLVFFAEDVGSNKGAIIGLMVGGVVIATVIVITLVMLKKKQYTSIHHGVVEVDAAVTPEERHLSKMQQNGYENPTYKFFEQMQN

Row | Kd | Structure (SMILES)
1 | 91 nM | CN(CCF)c1ccc(/C=C/c2nc3ccccc3s2)cc1
2 | 167 nM | CN(CCF)c1ccc(/C=C\c2nc3ccccc3o2)cc1
3 | 192 nM | CN(CCF)c1ccc(/C=C/c2nc3ccccc3n2C)cc1
4 | 222 nM | CN(CCF)c1ccc(/C=C/c2nc3ccccc3o2)cc1
5 | 42 nM | CN(CCF)c1ccc(/C=C\c2nc3ccccc3s2)cc1
6 | 286 nM | CN(CCF)c1ccc(/C=C\c2nc3ccccc3n2C)cc1
7 | 278 nM | CN(CCF)c1ccc(/C=C/c2nc3ccccc3[nH]2)cc1
